Data taken from ChEMBL document CHEMBL4699485, “Discovery and Development of SPR519 as a Potent, Selective, and Orally Bioavailable Inhibitor of PI3Kα and mTOR Kinases for the Treatment of Solid Tumors” (J Med Chem, 2020).

How the values were obtained:
[1] = target: Receptor tyrosine-protein kinase erbB-2 (Homo sapiens) (UniProt P04626); assay: Inhibition of human ERBB2 at 1 uM using fluorescently labeled peptide substrate measured after 3 hrs by microfluidic mobility shift assay relative to control
Procedure, shortened: (§1)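 Single-concentration screen at 1 µM in duplicate, 1% final DMSO. Kinase (typically 1 nM), fluorescently labeled peptide substrate (typically 1 µM), ATP at Km and Mg²⁺ incubated about 3 h at 25 °C, then EDTA-quenched. Substrate and phosphorylated product separated by microfluidic electrophoresis and quantified by fluorescence.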

Cytochrome P450 2D6 = Cytochrome P450 2D6 (Homo sapiens, UniProt P10635); assay: Inhibition of CYP2D6 in human liver microsomes using isoform-specific probe substrates preincubated for 5 mins followed by NADPH addition by LC-MS/MS analysis; format: ADME
Procedure, shortened: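 Human liver microsomes premixed with buffer and a CYP-specific FDA-recommended probe substrate, then spiked with inhibitor, in duplicate. After 5 min preincubation at 37 °C, reaction started with NADPH and run at 37 °C for a set time, then quenched. Metabolite formation quantified by HPLC/LC-MS/MS to derive the concentration giving 50% inhibition.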

[2] = Toxicity in Swiss mouse assessed as discoloration of brain at 30 mg/kg, po administered twice daily via gavage for 5 days and measured post last dose; format: organism-based; conditions: in vivo, 120 h, time 5 day
Procedure, shortened: (§2)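 Female Swiss mice (3 treated, 2 controls) were gavaged twice daily for 5 days, with compound in 0.5% CMC and Tween 80. After the last dosing the animals were sacrificed. Liver, kidney, lung, uterus and brain were excised and inspected visually for morphology and color change.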

[3] = Toxicity in Swiss mouse assessed as morphological changes in uterus at 30 mg/kg, po administered twice daily via gavage for 5 days and measured post last dose; format: organism-based; conditions: in vivo, 120 h, time 5 day; procedure, shortened: as §2
[4] = target: T1, Voltage-gated inwardly rectifying potassium channel KCNH2 (Homo sapiens, UniProt Q12809); assay: Inhibition of human ERG by patch-clamp assay
[5] = target: RAC-beta serine/threonine-protein kinase (Homo sapiens) (UniProt P31751); assay: Inhibition of human AKT2 at 1 uM using fluorescently labeled peptide substrate measured after 3 hrs by microfluidic mobility shift assay relative to control; procedure, shortened: as §1
[6] = target: Serine/threonine-protein kinase mTOR (Homo sapiens, UniProt P42345); assay: Inhibition of human mTOR at 1 uM using fluorescently labeled peptide substrate measured after 3 hrs by microfluidic mobility shift assay relative to control
Procedure, shortened: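 Single-concentration screen at 1 µM in duplicate wells, in a 23-kinase panel using microfluidic mobility shift. Compound was diluted from a 100x DMSO stock, with 1% DMSO final. Kinase (typically 1 nM), fluorescent peptide substrate (typically 1 µM), ATP at 1x Km and Mg2+ were incubated typically 3 h at 25 °C, then quenched with EDTA. Substrate and phospho-product were separated electrophoretically and quantified by fluorescence.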

[7] = target: T1, Voltage-gated inwardly rectifying potassium channel KCNH2; assay: Inhibition of human ERG channel trafficking expressed in mammalian expression system at 1 to 30 uM by HERG-Lite assay; conditions: dose 1-30 µM
Procedure, shortened: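 HERG-lite assay scoring both channel blocking and trafficking inhibition, with test compound at 1, 10 and 30 µM. Geldanamycin (1 µM) served as the trafficking-inhibition reference and astemizole as the standard hERG binder.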

[8] = Toxicity in Swiss mouse assessed as morphological changes in liver at 30 mg/kg, po administered twice daily via gavage for 5 days and measured post last dose; format: organism-based; conditions: in vivo, 120 h, time 5 day; procedure, shortened: as §2

T1 sequence (Q12809 whole entry): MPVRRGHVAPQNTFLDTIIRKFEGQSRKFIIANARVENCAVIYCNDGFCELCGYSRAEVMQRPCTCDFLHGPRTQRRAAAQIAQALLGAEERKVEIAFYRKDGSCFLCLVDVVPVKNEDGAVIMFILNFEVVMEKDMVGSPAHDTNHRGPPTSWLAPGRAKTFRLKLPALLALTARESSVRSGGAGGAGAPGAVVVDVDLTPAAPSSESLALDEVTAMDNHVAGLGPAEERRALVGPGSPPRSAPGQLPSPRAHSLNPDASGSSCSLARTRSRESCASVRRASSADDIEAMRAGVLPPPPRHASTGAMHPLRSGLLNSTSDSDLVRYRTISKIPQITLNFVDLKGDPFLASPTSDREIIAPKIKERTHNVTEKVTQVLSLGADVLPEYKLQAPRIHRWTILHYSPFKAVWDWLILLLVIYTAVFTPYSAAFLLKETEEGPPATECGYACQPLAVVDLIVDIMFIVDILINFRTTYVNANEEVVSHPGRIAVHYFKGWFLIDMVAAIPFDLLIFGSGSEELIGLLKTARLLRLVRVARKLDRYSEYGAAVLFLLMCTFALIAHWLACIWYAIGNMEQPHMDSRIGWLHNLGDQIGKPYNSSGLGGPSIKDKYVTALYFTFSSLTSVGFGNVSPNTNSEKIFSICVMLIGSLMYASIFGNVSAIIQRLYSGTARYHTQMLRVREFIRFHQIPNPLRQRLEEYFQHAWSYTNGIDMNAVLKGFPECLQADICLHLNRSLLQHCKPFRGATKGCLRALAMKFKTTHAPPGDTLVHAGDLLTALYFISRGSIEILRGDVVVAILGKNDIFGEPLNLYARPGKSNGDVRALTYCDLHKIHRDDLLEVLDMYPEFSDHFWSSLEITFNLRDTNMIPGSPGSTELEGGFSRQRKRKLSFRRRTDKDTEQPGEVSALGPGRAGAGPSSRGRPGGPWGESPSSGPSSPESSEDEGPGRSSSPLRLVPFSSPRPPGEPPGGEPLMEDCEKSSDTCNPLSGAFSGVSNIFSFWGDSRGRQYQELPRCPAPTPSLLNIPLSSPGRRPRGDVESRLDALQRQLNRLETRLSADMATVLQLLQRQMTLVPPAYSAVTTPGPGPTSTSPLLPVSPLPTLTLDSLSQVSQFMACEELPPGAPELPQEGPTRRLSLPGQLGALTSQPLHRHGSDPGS
Chain of Cytochrome P450 2D6 (P10635 whole entry, canonical isoform): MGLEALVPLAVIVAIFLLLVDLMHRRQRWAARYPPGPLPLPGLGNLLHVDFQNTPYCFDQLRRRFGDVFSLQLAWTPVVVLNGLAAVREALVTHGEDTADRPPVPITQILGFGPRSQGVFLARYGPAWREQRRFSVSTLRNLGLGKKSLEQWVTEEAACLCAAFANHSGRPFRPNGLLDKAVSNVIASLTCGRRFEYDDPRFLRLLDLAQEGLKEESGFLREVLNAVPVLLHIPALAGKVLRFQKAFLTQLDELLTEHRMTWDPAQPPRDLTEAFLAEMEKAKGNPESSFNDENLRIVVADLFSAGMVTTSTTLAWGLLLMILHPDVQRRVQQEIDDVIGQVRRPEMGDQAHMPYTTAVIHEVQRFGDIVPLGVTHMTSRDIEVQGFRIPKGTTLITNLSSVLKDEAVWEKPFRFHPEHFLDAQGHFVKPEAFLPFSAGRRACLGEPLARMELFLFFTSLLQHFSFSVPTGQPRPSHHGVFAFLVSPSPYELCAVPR
Chain of RAC-beta serine/threonine-protein kinase (Homo sapiens) (P31751 whole entry): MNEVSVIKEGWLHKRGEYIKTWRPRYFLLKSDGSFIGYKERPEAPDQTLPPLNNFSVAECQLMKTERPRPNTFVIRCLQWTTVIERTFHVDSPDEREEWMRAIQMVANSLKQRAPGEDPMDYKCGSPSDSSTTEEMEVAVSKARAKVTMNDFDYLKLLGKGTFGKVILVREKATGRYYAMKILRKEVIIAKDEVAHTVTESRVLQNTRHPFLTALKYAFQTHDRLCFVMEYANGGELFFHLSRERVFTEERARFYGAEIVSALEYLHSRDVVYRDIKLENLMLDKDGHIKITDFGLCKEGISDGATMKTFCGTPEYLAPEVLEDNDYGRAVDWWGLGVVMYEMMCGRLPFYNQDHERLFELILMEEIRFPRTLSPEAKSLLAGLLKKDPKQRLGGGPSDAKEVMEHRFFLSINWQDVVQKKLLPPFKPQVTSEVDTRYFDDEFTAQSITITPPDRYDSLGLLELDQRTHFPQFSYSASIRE
Chain of Receptor tyrosine-protein kinase erbB-2 (Homo sapiens) (P04626 whole entry): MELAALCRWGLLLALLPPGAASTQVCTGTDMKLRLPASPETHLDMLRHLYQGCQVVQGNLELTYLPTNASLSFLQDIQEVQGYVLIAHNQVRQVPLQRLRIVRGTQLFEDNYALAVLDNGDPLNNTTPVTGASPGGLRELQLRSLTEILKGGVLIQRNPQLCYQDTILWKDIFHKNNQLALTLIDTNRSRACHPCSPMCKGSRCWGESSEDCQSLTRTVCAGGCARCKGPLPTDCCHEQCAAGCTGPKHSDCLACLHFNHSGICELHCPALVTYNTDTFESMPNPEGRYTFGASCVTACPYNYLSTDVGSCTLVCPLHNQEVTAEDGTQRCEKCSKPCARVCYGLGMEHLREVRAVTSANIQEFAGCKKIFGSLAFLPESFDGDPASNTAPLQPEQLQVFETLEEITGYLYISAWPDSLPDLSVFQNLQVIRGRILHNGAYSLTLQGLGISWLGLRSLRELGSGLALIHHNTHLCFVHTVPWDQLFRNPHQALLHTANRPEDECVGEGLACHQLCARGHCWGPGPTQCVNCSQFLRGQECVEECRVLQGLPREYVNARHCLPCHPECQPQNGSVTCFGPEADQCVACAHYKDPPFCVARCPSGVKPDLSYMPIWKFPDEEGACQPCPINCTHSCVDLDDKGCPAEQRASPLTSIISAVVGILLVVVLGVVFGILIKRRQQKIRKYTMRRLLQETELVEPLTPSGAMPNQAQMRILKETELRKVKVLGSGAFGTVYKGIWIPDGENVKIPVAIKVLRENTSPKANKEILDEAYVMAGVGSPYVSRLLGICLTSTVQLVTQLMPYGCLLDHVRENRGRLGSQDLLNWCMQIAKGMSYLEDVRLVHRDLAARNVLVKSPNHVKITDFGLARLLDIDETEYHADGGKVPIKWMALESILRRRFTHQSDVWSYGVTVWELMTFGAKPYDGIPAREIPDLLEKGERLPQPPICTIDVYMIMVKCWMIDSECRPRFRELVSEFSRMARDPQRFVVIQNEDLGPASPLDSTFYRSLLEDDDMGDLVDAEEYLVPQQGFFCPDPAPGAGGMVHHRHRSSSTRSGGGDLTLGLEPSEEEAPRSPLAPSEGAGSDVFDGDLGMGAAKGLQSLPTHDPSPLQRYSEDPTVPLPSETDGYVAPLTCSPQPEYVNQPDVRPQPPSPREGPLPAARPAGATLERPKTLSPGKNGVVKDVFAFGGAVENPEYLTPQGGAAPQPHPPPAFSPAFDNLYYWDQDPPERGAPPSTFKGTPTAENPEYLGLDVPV

With `CN(C)C(=O)c1ccc(Oc2nc(-c3cnc(N)s3)nc(N3CCOCC3)n2)cc1` the inhibition [1] was -1%, the IC50 (Cytochrome P450 2D6) was greater than 10 µM and the Activity [2] was “Non-Toxic”. The Activity [3] was “Non-Toxic”, the IC50 [4] was greater than 10 µM and the inhibition [5] was 0%. For the same compound, the inhibition [6] was 89%, the “inhibition (INH)” value [7] was “Not Active” and the Activity [8] was “Non-Toxic”.
